Reference: ChEMBL document CHEMBL1157638, “Fluorescent epigenetic small molecule induces expression of the tumor suppressor ras-association domain family 1A and inhibits human prostate xenograft” (J Med Chem, 2010)
Calls of active or inactive are those of the source. The rule behind the calls is not given here.

Experiments:
[1] = test system: CCRF-CEM; test: Growth inhibition of human CCRF-CEM cells assessed as cell growth at 10 nM relative to untreated control; type: functional; conditions: read-out: Activity
[2] = test system: HOP-62; test: Growth inhibition of human HOP62 cells assessed as cell growth at 1 uM relative to untreated control; type: functional; conditions: read-out: Activity
How it was run: (§1)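 Run externally at the National Cancer Institute as a 59-cell-line panel screen, with concentrations up to 100 μM. Growth was scored relative to control, where negative growth or total cell kill was possible. Data are in the Supporting Information.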

[3] = test system: PC-3; test: Decrease in DNA synthesis in human PC3 cells at 5 uM after 24 hrs by BrdU incorporation assay; type: functional, cell-based
How it was run: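 PC-3 cells were seeded at 2 × 10⁴ cells/well and exposed to 5 μM compound or DMSO for 24 h. BrdU incorporation was read by chemiluminescent cell proliferation ELISA on a luminometer. Background without anti-BrdU-peroxidase was subtracted and values were normalized to untreated control. Values are mean ± SEM.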

[4] = test system: A549; test: Growth inhibition of human A549 cells assessed as cell growth at 1 uM relative to untreated control; type: functional; conditions: read-out: Activity
[5] = test system: SK-MEL-28; test: Growth inhibition of human SK-MEL-28 cells assessed as cell growth at 10 uM relative to untreated control; type: functional; conditions: read-out: Activity
[6] = test system: NCI-H23; test: Growth inhibition of human NCI-H23 cells assessed as cell growth at 1 uM relative to untreated control; type: functional; conditions: read-out: Activity
[7] = Growth inhibition of human […] cells assessed as cell growth at 10 nM relative to untreated control; type: functional; conditions: read-out: Activity
[8] = test system: CCRF-CEM; test: Growth inhibition of human CCRF-CEM cells assessed as cell growth at 1 uM relative to untreated control; type: functional; conditions: read-out: Activity
[9] = test system: SF-295; test: Growth inhibition of human SF295 cells; type: functional
[10] = test system: RXF 393; test: Growth inhibition of human RXF393 cells assessed as cell growth at 100 nM relative to untreated control; type: functional; conditions: read-out: Activity
[11] = test system: SK-MEL-5; test: Growth inhibition of human SK-MEL-5 cells assessed as cell growth at 10 nM relative to untreated control; type: functional; conditions: read-out: Activity
[12] = test system: COLO 205; test: Growth inhibition of human COLO205 cells assessed as cell growth at 1 uM relative to untreated control; type: functional; conditions: read-out: Activity
[13] = test system: SF-268; test: Growth inhibition of human SF268 cells; type: functional
[14] = test system: SK-MEL-5; test: Growth inhibition of human SK-MEL-5 cells assessed as cell growth at 10 uM relative to untreated control; type: functional; conditions: read-out: Activity
[15] = test system: MDA-MB-435; test: Growth inhibition of human MDA-MB-435 cells assessed as cell growth at 10 uM relative to untreated control; type: functional; conditions: read-out: Activity
[16] = test system: MDA-MB-435; test: Growth inhibition of human MDA-MB-435 cells; type: functional; conditions: read-out: LC50 (the source's name)
[17] = test system: K562; test: Growth inhibition of human K562 cells assessed as cell growth at 10 nM relative to untreated control; type: functional; conditions: read-out: Activity
[18] = test system: NCI-H460; test: Growth inhibition of human NCI-H460 cells assessed as cell growth at 100 nM relative to untreated control; type: functional; conditions: read-out: Activity
[19] = test system: MOLT-4; test: Growth inhibition of human MOLT4 cells assessed as cell growth at 10 nM relative to untreated control; type: functional; conditions: read-out: Activity
[20] = test system: TK-10; test: Growth inhibition of human TK10 cells; type: functional
[21] = test system: A549; test: Growth inhibition of human A549 cells assessed as cell growth at 100 nM relative to untreated control; type: functional; conditions: read-out: Activity
[22] = test system: NCI-H226; test: Growth inhibition of human NCI-H226 cells; type: functional
[23] = test system: HCC 2998; test: Growth inhibition of human HCC2998 cells assessed as cell growth at 1 nM relative to untreated control; type: functional; conditions: read-out: Activity; how it was run: as §1
[24] = test system: HL-60(TB); test: Growth inhibition of human HL-60(TB) cells assessed as cell growth at 10 uM relative to untreated control; type: functional; conditions: read-out: Activity
[25] = test system: SF-539; test: Growth inhibition of human SF539 cells assessed as cell growth at 1 nM relative to untreated control; type: functional; conditions: read-out: Activity
[26] = test system: KM12; test: Growth inhibition of human KM12 cells assessed as cell growth at 10 nM relative to untreated control; type: functional; conditions: read-out: Activity
[27] = test system: HCT-116; test: Growth inhibition of human HCT116 cells assessed as cell growth at 100 nM relative to untreated control; type: functional; conditions: read-out: Activity; how it was run: as §1
[28] = test system: SK-MEL-2; test: Growth inhibition of human SK-MEL-2 cells assessed as cell growth at 10 nM relative to untreated control; type: functional; conditions: read-out: Activity
[29] = test system: SF-268; test: Growth inhibition of human SF268 cells assessed as cell growth at 1 uM relative to untreated control; type: functional; conditions: read-out: Activity
[30] = test system: NCI-H522; test: Growth inhibition of human NCI-H522 cells assessed as cell growth at 1 uM relative to untreated control; type: functional; conditions: read-out: Activity
[31] = test system: OVCAR-3; test: Growth inhibition of human OVCAR-3 cells assessed as cell growth at 1 nM relative to untreated control; type: functional; conditions: read-out: Activity
[32] = test system: SF-295; test: Growth inhibition of human SF295 cells assessed as cell growth at 1 nM relative to untreated control; type: functional; conditions: read-out: Activity
[33] = test system: NCI-H23; test: Growth inhibition of human NCI-H23 cells; type: functional
[34] = test system: M14; test: Growth inhibition of human M14 cells assessed as cell growth at 10 nM relative to untreated control; type: functional; conditions: read-out: Activity
[35] = test system: SK-MEL-2; test: Growth inhibition of human SK-MEL-2 cells; type: functional
[36] = test system: 786-0; test: Growth inhibition of human 786-0 cells assessed as cell growth at 1 nM relative to untreated control; type: functional; conditions: read-out: Activity
[37] = test system: SW-620; test: Growth inhibition of human SW620 cells assessed as cell growth at 1 nM relative to untreated control; type: functional; conditions: read-out: Activity
[38] = test system: NCI/ADR-RES; test: Growth inhibition of human NCI/ADR-RES cells assessed as cell growth at 10 uM relative to untreated control; type: functional; conditions: read-out: Activity
[39] = test system: 786-0; test: Growth inhibition of human 786-0 cells assessed as cell growth at 10 nM relative to untreated control; type: functional; conditions: read-out: Activity
[40] = test system: SNB-19; test: Growth inhibition of human SNB19 cells; type: functional
[41] = test system: PC-3; test: Growth inhibition of human PC3 cells assessed as cell growth at 100 nM relative to untreated control; type: functional; conditions: read-out: Activity
[42] = test system: MDA-MB-435; test: Growth inhibition of human MDA-MB-435 cells assessed as cell growth at 100 nM relative to untreated control; type: functional; conditions: read-out: Activity
[43] = test system: PC-3; test: […] in RASSF1A gene expression in human PC3 cells at 5 uM after 3 days hrs by RT-PCR; type: functional, cell-based
[44] = test system: Malme-3M; test: Growth inhibition of human MALME-3M cells; type: functional
[45] = test system: EKVX; test: Growth inhibition of human EKVX cells; type: functional; how it was run: as §1
[46] = test system: HCC 2998; test: Growth inhibition of human HCC2998 cells assessed as cell growth at 1 uM relative to untreated control; type: functional; conditions: read-out: Activity; how it was run: as §1
[47] = read-out: LC50 (the source's name)

Which growth at 0.01 µM [1] does the source give for COc1ccc2c(c1)[nH]c1c(C)c(OS(=O)(=O)c3cccc4c(N(C)C)cccc34)ccc12 here?
Its growth at 0.01 µM is 92%.

And the growth at 1 µM [2]?
The growth at 1 µM was 55%.

And the Activity [3]?
Its Activity is “Active”.

What about the growth at 1 µM [4] of the same molecule?
Its growth at 1 µM is 31%.

And the growth at 10 µM [5]?
Its growth at 10 µM is 19%.

What about the growth at 1 µM [6] of the same molecule?
Its growth at 1 µM is 30%.

What about the growth at 0.01 µM [7] of the same molecule?
The growth at 0.01 µM was 58%.

And the growth at 1 µM [8]?
The growth at 1 µM was 1%.

What about the GI50 [9] of the same molecule?
Its GI50 is 3.4 µM.

What about the TGI [9] of the same molecule?
Its TGI is greater than 100 µM.

What about the CC50 [9, 47] of the same molecule?
Its CC50 is greater than 100 µM.

And the growth at 0.1 µM [10]?
The growth at 0.1 µM was 100%.

What about the growth at 0.01 µM [11] of the same molecule?
Its growth at 0.01 µM is 86%.

What about the growth at 1 µM [12] of the same molecule?
The growth at 1 µM was 23%.

And the GI50 [13]?
The GI50 was 75.1 µM.

And the TGI [13]?
Its TGI is greater than 100 µM.

And the CC50 [13, 47]?
The CC50 was greater than 100 µM.

What about the growth at 10 µM [14] of the same molecule?
The growth at 10 µM was -28%.

What about the growth at 10 µM [15] of the same molecule?
Its growth at 10 µM is -1%.

And the CC50 [16]?
Its CC50 is greater than 100 µM.

And the growth at 0.01 µM [17]?
Its growth at 0.01 µM is 98%.

And the growth at 0.1 µM [18]?
The growth at 0.1 µM was 98%.

What about the growth at 0.01 µM [19] of the same molecule?
The growth at 0.01 µM was 97%.

And the GI50 [20]?
Its GI50 is 9.19 µM.

And the TGI [20]?
Its TGI is greater than 100 µM.

What about the CC50 [20, 47] of the same molecule?
The CC50 was greater than 100 µM.

And the growth at 0.1 µM [21]?
Its growth at 0.1 µM is 95%.

What about the GI50 [22] of the same molecule?
The GI50 was 11.3 µM.

What about the TGI [22] of the same molecule?
The TGI was greater than 100 µM.

And the CC50 [22, 47]?
Its CC50 is greater than 100 µM.

What about the growth at 0.001 µM [23] of the same molecule?
Its growth at 0.001 µM is 99%.

And the growth at 10 µM [24]?
Its growth at 10 µM is -18%.

And the growth at 0.001 µM [25]?
Its growth at 0.001 µM is 104%.

And the growth at 0.01 µM [26]?
The growth at 0.01 µM was 102%.

What about the growth at 0.1 µM [27] of the same molecule?
The growth at 0.1 µM was 94%.

What about the growth at 0.01 µM [28] of the same molecule?
Its growth at 0.01 µM is 110%.

And the growth at 1 µM [29]?
The growth at 1 µM was 44%.

And the growth at 1 µM [30]?
The growth at 1 µM was 50%.

And the growth at 0.001 µM [31]?
The growth at 0.001 µM was 100%.

What about the growth at 0.001 µM [32] of the same molecule?
The growth at 0.001 µM was 94%.

And the GI50 [33]?
Its GI50 is 4.08 µM.

What about the TGI [33] of the same molecule?
Its TGI is greater than 100 µM.

What about the CC50 [33, 47] of the same molecule?
The CC50 was greater than 100 µM.

What about the growth at 0.01 µM [34] of the same molecule?
The growth at 0.01 µM was 105%.

And the GI50 [35]?
The GI50 was 10 µM.

What about the TGI [35] of the same molecule?
The TGI was greater than 100 µM.

And the CC50 [35, 47]?
The CC50 was greater than 100 µM.

What about the growth at 0.001 µM [36] of the same molecule?
The growth at 0.001 µM was 101%.

And the growth at 0.001 µM [37]?
Its growth at 0.001 µM is 103%.

What about the growth at 10 µM [38] of the same molecule?
The growth at 10 µM was 15%.

And the growth at 0.01 µM [39]?
The growth at 0.01 µM was 103%.

What about the GI50 [40] of the same molecule?
Its GI50 is 7.88 µM.

What about the TGI [40] of the same molecule?
The TGI was greater than 100 µM.

And the CC50 [40, 47]?
The CC50 was greater than 100 µM.

And the growth at 0.1 µM [41]?
Its growth at 0.1 µM is 96%.

What about the growth at 0.1 µM [42] of the same molecule?
Its growth at 0.1 µM is 83%.

What about the Activity [43] of the same molecule?
Its Activity is “Active”.

What about the GI50 [44] of the same molecule?
Its GI50 is 3.62 µM.

And the TGI [44]?
The TGI was greater than 100 µM.

What about the CC50 [44, 47] of the same molecule?
Its CC50 is greater than 100 µM.

And the GI50 [45]?
Its GI50 is 5.44 µM.

What about the TGI [45] of the same molecule?
Its TGI is greater than 100 µM.

And the CC50 [45, 47]?
The CC50 was greater than 100 µM.

And the growth at 1 µM [46]?
The growth at 1 µM was 52%.
